In ChEMBL document CHEMBL1817578, “2-({6-[(3R)-3-amino-3-methylpiperidine-1-yl]-1,3-dimethyl-2,4-dioxo-1,2,3,4-tetrahydro-5H-pyrrolo[3,2-d]pyrimidine-5-yl}methyl)-4-fluorobenzonitrile (DSR-12727): a potent, orally active dipeptidyl peptidase IV inhibitor without mechanism-based inactivation of CYP3A” (Bioorg Med Chem, 2011):
Active and inactive are the calls of the source. The rule behind the calls is not given here.

Legend:
[1] = Cmax in monkey at 3 mg/kg, po; assay type: ADME, organism-based, Macaca mulatta; parameters: dose 3 mg/kg, route oral; settings: rhesus monkey, in vivo
[2] = molecular target: Dipeptidyl peptidase 9 (Homo sapiens, UniProt Q86TI2); experiment: Inhibition of DPP9
[3] = Clearance in monkey at 1 mg/kg, iv; assay type: ADME, organism-based, Macaca mulatta; parameters: dose 1 mg/kg, route intravenous; settings: rhesus monkey, in vivo
[4] = system: Salmonella typhimurium; experiment: Genotoxicity in Salmonella Typhimurium by Ames test; assay type: toxicity, organism-based; settings: salmonella enterica subsp. enterica serovar typhimurium
[5] = molecular target: T1, Muscarinic acetylcholine receptor M4 (Homo sapiens, UniProt P08173); experiment: Binding affinity to muscarinic receptor 4
T1 sequence (P08173 whole entry): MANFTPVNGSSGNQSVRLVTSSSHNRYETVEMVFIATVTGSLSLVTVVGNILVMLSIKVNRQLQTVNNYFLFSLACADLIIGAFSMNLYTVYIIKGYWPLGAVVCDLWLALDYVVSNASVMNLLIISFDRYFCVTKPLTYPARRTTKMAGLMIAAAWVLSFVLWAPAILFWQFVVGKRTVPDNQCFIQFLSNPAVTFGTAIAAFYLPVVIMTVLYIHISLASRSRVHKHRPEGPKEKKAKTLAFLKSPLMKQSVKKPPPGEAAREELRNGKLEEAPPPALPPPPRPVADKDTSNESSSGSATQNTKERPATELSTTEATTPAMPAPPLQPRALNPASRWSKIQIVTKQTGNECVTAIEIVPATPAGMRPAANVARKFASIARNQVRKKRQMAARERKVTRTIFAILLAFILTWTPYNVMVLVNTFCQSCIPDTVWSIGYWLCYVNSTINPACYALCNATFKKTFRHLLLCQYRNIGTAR

[6] = Plasma protein binding in rat; assay type: ADME, cell-free; settings: read-out: PPB (converted)
[7] = molecular target: Cytochrome P450 2D6 (Homo sapiens, UniProt P10635); experiment: Inhibition of CYP2D6; assay type: ADME
[8] = molecular target: Xaa-Pro aminopeptidase 2 (Homo sapiens, UniProt O43895); experiment: Inhibition of aminopeptidase P
[9] = system: Rattus norvegicus; experiment: In vivo inhibition of DPP4 in Zucker fatty rat plasma assessed as AMC production at 3 mg/kg, po after 3 hrs by fluorescence microplate reader analysis; assay type: functional, organism-based; parameters: dose 3 mg/kg
Outline: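 Male Zucker fatty rats, 9 weeks old, fasted 24 h and kept fasted to 12 h post-dose; test compound solution given by oral gavage at 1.0 or 3.0 mg/kg. Blood sampled at -0.5 h and 0.25–24 h. Plasma DPP-4 measured as AMC release from Gly-Pro-MCA (100 µmol/L working solution), pH 7.8 HEPES buffer, Ex 380/Em 460 nm for 3 min, AMC calibration, duplicates; n = 4–5.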

[10] = molecular target: T2, Cytochrome P450 2C8 (Homo sapiens, UniProt P10632); experiment: Inhibition of CYP2C8; assay type: ADME
T2 sequence (P10632 whole entry): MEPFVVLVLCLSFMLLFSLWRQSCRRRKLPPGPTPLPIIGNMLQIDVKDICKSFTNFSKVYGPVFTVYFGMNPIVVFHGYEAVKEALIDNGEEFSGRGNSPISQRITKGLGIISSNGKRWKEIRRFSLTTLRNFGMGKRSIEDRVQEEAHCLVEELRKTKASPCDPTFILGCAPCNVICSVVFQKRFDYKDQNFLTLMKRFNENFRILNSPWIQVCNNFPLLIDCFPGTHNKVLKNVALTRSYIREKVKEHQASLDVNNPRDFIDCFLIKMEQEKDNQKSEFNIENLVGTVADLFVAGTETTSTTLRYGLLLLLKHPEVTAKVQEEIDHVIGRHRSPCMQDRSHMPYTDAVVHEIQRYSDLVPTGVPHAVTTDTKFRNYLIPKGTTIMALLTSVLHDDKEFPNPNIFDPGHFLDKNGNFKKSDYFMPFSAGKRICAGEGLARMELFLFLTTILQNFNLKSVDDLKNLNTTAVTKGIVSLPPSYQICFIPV

[11] = molecular target: Dipeptidyl peptidase 8 (Homo sapiens, UniProt Q6V1X1); experiment: Inhibition of DPP8
[12] = Toxicity in rat assessed as organ toxicity after 2 weeks repeated dosage; assay type: organism-based; settings: in vivo
Outline: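 2-week repeated-dose toxicity study; rats n = 5 per sex, monkeys n = 1 per sex.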

[13] = Half life in dog at 1 mg/kg, iv; assay type: ADME, organism-based, Canis lupus familiaris; parameters: dose 1 mg/kg, route intravenous; settings: in vivo
[14] = molecular target: Dipeptidyl peptidase 2 (Homo sapiens, UniProt Q9UHL4); experiment: Inhibition of DPP2
[15] = molecular target: Cytochrome P450 3A4 (Homo sapiens, UniProt P08684); experiment: Inhibition of CYP3A4; assay type: ADME
[16] = molecular target: Dipeptidyl peptidase 4 (Homo sapiens, UniProt P27487); experiment: Inhibition of DPP4 in human plasma assessed as formation of 7-amino-4-methylcoumarin from glycyl-L-proline 4-methylcoumaryl-7-amide by fluorescence assay
[17] = Volume of distribution at steady state in monkey at 1 mg/kg, iv; assay type: ADME, organism-based, Macaca mulatta; parameters: dose 1 mg/kg, route intravenous; settings: rhesus monkey, in vivo, read-out: Vdss
[18] = Oral bioavailability in rat at 3 mg/kg; assay type: ADME, organism-based; settings: in vivo
[19] = Cmax in rat at 3 mg/kg, po; assay type: ADME, organism-based; parameters: dose 3 mg/kg, route oral; settings: in vivo
[20] = molecular target: T3, Prolyl endopeptidase (Homo sapiens, UniProt P48147); experiment: Inhibition of prolyl oligopeptidase
T3 sequence (P48147 whole entry): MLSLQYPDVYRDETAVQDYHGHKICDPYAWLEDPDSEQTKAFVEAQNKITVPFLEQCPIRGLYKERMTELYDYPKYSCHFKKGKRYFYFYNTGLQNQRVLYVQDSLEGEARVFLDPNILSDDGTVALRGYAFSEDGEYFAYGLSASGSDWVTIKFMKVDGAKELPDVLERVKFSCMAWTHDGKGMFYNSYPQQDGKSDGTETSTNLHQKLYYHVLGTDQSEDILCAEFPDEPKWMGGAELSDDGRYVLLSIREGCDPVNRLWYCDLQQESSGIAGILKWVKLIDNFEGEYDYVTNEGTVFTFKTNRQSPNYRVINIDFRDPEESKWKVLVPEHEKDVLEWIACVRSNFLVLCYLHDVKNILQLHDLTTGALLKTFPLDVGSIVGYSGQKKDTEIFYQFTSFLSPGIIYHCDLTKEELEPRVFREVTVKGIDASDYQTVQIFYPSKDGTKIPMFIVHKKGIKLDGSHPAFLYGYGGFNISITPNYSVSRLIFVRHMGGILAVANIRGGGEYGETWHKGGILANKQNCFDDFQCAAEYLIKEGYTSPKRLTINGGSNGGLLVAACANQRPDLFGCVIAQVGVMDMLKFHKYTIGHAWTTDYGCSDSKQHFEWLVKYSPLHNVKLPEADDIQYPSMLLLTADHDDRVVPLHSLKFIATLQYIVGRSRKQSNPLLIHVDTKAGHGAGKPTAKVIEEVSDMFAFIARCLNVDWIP

Sequence of Dipeptidyl peptidase 9 (Q86TI2 whole entry): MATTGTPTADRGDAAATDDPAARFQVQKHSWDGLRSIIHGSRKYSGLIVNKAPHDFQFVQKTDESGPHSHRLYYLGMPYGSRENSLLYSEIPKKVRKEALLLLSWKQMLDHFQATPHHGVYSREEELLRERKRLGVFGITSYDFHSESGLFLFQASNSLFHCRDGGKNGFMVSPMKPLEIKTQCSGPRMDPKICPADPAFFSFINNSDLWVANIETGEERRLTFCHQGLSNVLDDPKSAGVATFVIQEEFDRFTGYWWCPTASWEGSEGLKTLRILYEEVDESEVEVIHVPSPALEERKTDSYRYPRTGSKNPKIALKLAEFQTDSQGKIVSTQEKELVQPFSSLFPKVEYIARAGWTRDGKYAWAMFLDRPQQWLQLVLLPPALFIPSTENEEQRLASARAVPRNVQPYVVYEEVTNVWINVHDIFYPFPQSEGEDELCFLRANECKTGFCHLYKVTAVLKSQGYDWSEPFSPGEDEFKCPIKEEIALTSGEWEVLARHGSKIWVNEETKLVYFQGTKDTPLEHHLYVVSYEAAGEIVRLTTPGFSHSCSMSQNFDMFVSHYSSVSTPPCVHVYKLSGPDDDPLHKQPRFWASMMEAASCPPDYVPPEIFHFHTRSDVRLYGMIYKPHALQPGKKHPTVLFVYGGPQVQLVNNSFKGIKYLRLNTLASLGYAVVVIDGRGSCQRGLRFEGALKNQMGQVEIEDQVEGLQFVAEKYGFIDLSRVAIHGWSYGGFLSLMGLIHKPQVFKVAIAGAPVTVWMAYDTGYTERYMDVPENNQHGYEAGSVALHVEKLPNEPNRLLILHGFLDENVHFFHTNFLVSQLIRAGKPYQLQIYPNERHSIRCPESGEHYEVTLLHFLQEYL
Sequence of Xaa-Pro aminopeptidase 2 (O43895 whole entry): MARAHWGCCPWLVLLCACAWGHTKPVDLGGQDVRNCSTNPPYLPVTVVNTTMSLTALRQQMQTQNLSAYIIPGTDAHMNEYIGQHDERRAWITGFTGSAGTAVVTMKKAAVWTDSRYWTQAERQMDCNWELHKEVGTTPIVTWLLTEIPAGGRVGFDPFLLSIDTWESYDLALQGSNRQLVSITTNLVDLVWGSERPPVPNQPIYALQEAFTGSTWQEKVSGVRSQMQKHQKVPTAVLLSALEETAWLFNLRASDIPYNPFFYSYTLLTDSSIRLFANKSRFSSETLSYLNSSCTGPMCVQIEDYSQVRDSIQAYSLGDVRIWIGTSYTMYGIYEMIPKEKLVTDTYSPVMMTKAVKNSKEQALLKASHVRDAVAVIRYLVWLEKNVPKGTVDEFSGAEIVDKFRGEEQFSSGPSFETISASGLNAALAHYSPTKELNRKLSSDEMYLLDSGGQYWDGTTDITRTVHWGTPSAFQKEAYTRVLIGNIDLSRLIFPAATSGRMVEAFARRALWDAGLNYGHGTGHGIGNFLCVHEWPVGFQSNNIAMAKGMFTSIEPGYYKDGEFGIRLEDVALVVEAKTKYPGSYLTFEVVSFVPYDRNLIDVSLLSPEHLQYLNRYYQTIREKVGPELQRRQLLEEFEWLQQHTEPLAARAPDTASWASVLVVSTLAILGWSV
Sequence of Cytochrome P450 3A4 (P08684 whole entry): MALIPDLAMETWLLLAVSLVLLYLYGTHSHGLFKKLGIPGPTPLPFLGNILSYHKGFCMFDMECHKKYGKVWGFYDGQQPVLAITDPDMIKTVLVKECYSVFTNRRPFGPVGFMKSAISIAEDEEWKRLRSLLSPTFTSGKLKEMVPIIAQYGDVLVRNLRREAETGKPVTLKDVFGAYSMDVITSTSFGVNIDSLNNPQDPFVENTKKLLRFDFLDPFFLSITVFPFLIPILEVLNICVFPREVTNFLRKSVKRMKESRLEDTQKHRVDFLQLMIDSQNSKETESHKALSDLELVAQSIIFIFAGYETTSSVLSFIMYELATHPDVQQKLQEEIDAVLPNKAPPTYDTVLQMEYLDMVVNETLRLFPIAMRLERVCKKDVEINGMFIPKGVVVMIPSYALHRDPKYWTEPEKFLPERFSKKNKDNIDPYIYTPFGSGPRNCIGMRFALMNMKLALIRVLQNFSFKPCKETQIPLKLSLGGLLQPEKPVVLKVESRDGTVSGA
Sequence of Dipeptidyl peptidase 4 (P27487 whole entry): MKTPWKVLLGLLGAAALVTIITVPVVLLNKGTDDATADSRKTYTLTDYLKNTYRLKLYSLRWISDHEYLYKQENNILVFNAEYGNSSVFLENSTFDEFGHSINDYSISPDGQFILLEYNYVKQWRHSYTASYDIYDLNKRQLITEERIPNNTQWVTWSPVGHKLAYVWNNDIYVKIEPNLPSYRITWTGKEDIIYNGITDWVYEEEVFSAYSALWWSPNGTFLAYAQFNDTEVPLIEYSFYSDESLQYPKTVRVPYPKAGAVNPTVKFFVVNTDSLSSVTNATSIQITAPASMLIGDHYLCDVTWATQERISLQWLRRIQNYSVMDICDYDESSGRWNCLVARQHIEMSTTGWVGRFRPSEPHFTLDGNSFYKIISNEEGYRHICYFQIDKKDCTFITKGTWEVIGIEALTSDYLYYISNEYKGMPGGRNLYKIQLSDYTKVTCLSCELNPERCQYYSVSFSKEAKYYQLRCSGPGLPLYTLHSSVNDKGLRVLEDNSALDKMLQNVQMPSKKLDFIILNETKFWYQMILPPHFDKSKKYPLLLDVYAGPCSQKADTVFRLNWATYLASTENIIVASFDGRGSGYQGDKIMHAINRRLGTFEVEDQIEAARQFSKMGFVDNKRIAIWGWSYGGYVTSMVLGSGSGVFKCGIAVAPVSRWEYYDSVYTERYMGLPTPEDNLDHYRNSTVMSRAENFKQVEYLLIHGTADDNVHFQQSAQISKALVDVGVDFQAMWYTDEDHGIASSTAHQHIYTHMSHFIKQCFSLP
Sequence of Cytochrome P450 2D6 (P10635 whole entry): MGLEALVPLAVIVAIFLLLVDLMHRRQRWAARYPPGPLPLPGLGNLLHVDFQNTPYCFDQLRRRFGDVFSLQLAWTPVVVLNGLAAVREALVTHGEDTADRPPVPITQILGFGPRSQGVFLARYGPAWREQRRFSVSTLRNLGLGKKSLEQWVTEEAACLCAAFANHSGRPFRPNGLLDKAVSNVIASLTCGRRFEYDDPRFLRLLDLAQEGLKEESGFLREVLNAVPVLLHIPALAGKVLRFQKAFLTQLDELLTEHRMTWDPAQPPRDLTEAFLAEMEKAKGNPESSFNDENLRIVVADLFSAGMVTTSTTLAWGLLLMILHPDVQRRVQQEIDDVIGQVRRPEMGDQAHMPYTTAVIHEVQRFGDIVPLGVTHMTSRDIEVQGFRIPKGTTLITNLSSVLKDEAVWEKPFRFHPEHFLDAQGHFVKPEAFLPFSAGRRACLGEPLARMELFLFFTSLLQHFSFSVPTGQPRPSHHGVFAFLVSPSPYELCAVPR
Sequence of Dipeptidyl peptidase 8 (Q6V1X1 whole entry): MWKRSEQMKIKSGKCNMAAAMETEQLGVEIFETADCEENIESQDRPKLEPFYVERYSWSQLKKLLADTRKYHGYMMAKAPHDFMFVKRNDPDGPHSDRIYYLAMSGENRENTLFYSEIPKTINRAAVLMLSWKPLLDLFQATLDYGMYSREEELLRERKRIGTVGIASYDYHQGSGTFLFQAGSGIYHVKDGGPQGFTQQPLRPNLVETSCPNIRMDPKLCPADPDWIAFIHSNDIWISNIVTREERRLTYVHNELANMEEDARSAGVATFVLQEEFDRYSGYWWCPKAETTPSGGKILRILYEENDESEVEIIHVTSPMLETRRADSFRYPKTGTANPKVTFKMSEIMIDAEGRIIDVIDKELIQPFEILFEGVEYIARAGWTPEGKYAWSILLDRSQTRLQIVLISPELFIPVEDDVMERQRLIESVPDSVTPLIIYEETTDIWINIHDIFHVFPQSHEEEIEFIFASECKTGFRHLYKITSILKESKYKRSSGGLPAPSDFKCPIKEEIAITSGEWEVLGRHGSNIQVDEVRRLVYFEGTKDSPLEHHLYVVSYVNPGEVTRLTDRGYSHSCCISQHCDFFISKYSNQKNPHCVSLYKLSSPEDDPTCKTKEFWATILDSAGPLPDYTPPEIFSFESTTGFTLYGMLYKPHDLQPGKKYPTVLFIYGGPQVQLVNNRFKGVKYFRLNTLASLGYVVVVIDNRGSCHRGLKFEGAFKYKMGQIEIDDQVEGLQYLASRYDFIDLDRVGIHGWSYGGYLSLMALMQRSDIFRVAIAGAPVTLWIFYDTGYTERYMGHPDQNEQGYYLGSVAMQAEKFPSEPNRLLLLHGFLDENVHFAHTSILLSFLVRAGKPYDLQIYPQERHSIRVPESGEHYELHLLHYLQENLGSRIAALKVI

Cn1c(=O)c2c(cc(N3CCC[C@@](C)(N)C3)n2Cc2cc(F)ccc2C#N)n(C)c1=O
Cmax [1]: 77 ng/mL
IC50 [2]: > 50 µM
clearance [3]: 38 mL/min/kg
Activity [4]: Non-toxic
IC50 [5]: > 10 µM
fraction unbound [6]: 0.22
IC50 [7]: 38 µM
IC50 [8]: > 50 µM
inhibition [9]: Active
IC50 [10]: > 50 µM
IC50 [11]: > 50 µM
NOAEL at 336 h [12]: 60 mg/kg/day
half-life [13]: 3.1 h
IC50 [14]: > 50 µM
IC50 [15]: > 50 µM
IC50 [16]: 0.0011 µM
Vd [17]: 10 L/kg
bioavailability [18]: 52%
Cmax [19]: 76 ng/mL
IC50 [20]: > 50 µM
